Legend:
[1] = target: T1, D(4) dopamine receptor (Homo sapiens) (UniProt P21917); test: Displacement of [3H]spiperone from human cloned dopamine D4 receptor at 100 uM
T1 sequence (whole entry): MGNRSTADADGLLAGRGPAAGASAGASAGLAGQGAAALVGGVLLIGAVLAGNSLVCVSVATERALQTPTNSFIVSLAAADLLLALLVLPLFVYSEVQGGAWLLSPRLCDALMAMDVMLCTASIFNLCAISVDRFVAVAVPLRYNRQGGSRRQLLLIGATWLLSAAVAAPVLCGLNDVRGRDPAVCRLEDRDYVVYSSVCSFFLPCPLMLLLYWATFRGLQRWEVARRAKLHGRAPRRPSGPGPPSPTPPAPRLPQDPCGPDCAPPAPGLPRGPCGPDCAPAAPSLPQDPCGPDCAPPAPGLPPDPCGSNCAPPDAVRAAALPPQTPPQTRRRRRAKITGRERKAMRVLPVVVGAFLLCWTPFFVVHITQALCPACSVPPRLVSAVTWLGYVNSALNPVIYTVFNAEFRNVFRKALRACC

[2] = target: T2, D(3) dopamine receptor (Homo sapiens, UniProt P35462); test: Displacement of [3H]spiperone from human cloned dopamine D3 receptor at 100 uM
[3] = target: T3, D(2) dopamine receptor (Homo sapiens, UniProt P14416); test: Displacement of [3H][…] from human cloned dopamine D2 long receptor at 100 uM
[4] = Distribution coefficient, log D at pH 7.4; assay type: physicochemical; conditions: octanol/water
Method in brief: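 Lipophilicity determined on the ¹⁸F-labelled radioligand as logD at pH 7.4, n = 6.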

[5] = Stability in human serum at 90 mins; assay type: ADME, cell-free; conditions: read-out: Stability
Method in brief: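 The ¹⁸F-labelled radioligand was incubated in human serum for 90 min, and intact tracer was quantified by radio-HPLC.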

[6] = target: D(1A) dopamine receptor (Sus scrofa, UniProt P50130); test: Binding affinity to pig cortical membrane dopamine D1 receptor
Method in brief: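 Porcine D1 receptor binding: displacement of [³H]SCH23390, screened with test compound at 10 μM, 100 nM and 1 nM. Ki (nM) is the mean of 2–4 experiments, each in triplicate.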

[7] = Displacement of [3H]prazosin from pig cortical membrane adrenergic alpha-1 receptor; set-up: species or system Sus scrofa
Method in brief: (§1)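 Porcine cortical membranes with selective radioligands: [³H]8-OH-DPAT or [³H][…] for 5-HT1A, [³H]ketanserin for 5-HT2, and [³H]prazosin for α1. Ki (nM) is the mean of 2–4 experiments, each in triplicate.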

[8] = target: 5-hydroxytryptamine receptor 2A (Sus scrofa, UniProt P50129); test: Displacement of [3H]ketanserin from pig cortical membrane 5HT2 receptor; method in brief: as §1
[9] = Binding affinity to pig cortical membrane 5HT1A receptor; set-up: species or system Sus scrofa; method in brief: as §1
[10] = target: T3, D(2) dopamine receptor; test: Binding affinity to human dopamine D2 long receptor
Method in brief: (§2)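 Competition radioligand binding at human dopamine receptors: displacement of [³H]spiperone from D2long, D3 and D4.4, screened with test compound at 10 μM, 100 nM and 1 nM. Ki values in nM are means of 2–4 experiments, each run in triplicate.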

[11] = target: T4, D(4) dopamine receptor (Homo sapiens, UniProt P21917); test: Binding affinity to human dopamine D4.4 receptor; method in brief: as §2
T4 sequence (P21917 whole entry): T1 sequence (whole entry)

[12] = target: T2, D(3) dopamine receptor; test: Binding affinity to human D3 receptor; method in brief: as §2
[13] = species on record: Homo sapiens; test: Selectivity for human dopamine D4 receptor over human dopamine D2 receptor
[14] = target: Dopamine receptors; D3 & D4 (Homo sapiens) (UniProt P35462+P21917); test: Selectivity for human dopamine D4 receptor over human dopamine D3 receptor
Dopamine receptors; D3 & D4 (Homo sapiens), sequence (P35462 whole entry, looked up, one chain of several): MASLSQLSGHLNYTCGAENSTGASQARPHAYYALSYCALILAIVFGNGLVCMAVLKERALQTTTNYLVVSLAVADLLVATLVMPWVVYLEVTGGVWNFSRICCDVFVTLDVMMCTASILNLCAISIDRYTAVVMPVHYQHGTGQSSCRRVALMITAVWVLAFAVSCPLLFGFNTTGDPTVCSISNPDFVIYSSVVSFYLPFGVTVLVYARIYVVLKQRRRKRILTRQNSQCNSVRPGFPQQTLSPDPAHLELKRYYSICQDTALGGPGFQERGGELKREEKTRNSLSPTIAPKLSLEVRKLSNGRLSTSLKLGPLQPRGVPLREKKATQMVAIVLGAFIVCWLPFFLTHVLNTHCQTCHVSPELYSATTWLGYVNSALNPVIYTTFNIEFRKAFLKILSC

T3 sequence (P14416 whole entry): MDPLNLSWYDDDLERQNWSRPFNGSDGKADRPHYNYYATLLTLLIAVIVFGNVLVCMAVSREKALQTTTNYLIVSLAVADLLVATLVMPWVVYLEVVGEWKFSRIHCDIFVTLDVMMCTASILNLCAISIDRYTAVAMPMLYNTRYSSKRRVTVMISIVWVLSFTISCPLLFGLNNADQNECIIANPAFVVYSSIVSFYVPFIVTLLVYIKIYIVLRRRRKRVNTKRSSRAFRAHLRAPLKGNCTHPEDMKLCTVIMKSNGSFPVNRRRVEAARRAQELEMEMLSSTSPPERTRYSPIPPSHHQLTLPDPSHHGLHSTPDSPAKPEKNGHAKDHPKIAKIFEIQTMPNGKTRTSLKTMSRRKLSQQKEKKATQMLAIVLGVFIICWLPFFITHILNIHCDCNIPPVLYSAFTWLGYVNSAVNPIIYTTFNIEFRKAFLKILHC
5-hydroxytryptamine receptor 2A, sequence (P50129 whole entry): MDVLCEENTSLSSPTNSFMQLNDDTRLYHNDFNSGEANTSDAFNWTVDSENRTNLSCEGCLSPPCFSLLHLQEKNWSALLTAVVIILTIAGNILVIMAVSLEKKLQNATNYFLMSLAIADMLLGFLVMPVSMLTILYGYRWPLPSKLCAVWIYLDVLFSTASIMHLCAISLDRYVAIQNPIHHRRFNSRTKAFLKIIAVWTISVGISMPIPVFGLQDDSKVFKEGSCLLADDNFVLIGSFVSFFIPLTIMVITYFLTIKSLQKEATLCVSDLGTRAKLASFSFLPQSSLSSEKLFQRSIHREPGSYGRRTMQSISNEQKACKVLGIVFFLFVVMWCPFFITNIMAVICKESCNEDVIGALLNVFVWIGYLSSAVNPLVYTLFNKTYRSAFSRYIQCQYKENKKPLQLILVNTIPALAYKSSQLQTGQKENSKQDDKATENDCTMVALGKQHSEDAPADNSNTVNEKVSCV
T2 sequence (P35462 whole entry): as the sequence (P35462 whole entry, looked up, one chain of several) above
D(1A) dopamine receptor, sequence (P50130 whole entry): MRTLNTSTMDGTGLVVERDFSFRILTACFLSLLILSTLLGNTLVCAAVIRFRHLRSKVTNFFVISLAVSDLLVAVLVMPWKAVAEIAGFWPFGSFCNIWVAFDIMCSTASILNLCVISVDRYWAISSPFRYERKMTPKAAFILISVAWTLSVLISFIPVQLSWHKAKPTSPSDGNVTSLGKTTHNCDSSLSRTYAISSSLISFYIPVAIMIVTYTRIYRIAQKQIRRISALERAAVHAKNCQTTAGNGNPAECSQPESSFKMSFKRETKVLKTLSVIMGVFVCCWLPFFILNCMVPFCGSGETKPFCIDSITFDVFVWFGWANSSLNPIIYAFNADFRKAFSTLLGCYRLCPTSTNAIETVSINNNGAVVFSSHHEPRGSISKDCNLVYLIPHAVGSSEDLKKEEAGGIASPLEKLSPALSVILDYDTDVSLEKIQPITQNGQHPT

Structure (SMILES)	Activity [1] [%]	Activity [2] [%]	Activity [3] [%]	Ki [6] [nM]	Ki [7] [nM]	Ki [8] [nM]	also measured
COc1cccc(CN2CCN(c3cccc(OC)c3)CC2)c1	46	9	-0	–	–	–	–
COc1cc(CN2CCN(c3ccc(Cl)cc3)CC2)c(OCC[18F])cc1OC	–	–	–	–	–	–	logD [4]: 2.8; remaining at 1.5 h [5]: > 95%
COc1ccccc1N1CCN(Cc2ccccc2Br)CC1	44	21	9	–	–	–	–
COc1cccc(CN2CCN(c3ccccc3OC)CC2)c1	26	39	6	–	–	–	–
Cc1ccc(N2CCN(Cc3ccc(C#N)cc3)CC2)cc1	59	4	-0	–	–	–	–
COc1ccccc1N1CCN(Cc2ccc(C#N)cc2)CC1	82	5	4	–	–	–	–
N#Cc1ccc(CN2CCN(c3ccccc3Cl)CC2)cc1	73	2	2	–	–	–	–
COc1cccc(CN2CCN(c3ccccc3Cl)CC2)c1	55	13	4	–	–	–	–
FCCOc1ccc(CN2CCN(c3ccc(Cl)cc3)CC2)cc1	–	–	–	1400	160	1800	Ki [9]: 5200 nM; Ki [10]: 1100 nM; Ki [11]: 50 nM; Ki [12]: 1100 nM
Clc1ccccc1N1CCN(Cc2ccccc2Br)CC1	9	4	-0	–	–	–	–
COc1cccc(CN2CCN(c3ccc(F)cc3)CC2)c1	18	-0	2	–	–	–	–
COc1cc(CN2CCN(c3ccccc3OC)CC2)ccc1OCCF	–	–	–	5400	21	2100	Ki [9]: 100 nM; Ki [10]: 310 nM; Ki [11]: 1.8 nM; Ki [12]: 1100 nM
COc1cccc(CN2CCN(c3ccc(C)cc3)CC2)c1	45	39	6	–	–	–	–
COc1ccccc1N1CCN(Cc2cccc(OCCF)c2)CC1	–	–	–	5200	36	1900	Ki [9]: 32 nM; Ki [10]: 57 nM; Ki [11]: 1.6 nM; Ki [12]: 270 nM
COc1cc(CN2CCN(c3ccc(Cl)cc3)CC2)ccc1OCCF	–	–	–	5700	18	850	Ki [9]: 18000 nM; Ratio Ki [13]: 1750; Ki [10]: 21000 nM; Ki [11]: 12 nM; Ki [12]: 4900 nM
COc1cccc(N2CCN(Cc3ccccc3Br)CC2)c1	4	-0	2	–	–	–	–
Clc1ccc(N2CCN(Cc3cc4ccccn4n3)CC2)cc1	–	–	–	5500	270	900	Ki [9]: 1700 nM
FCCOc1cccc(CN2CCN(c3ccc(Cl)cc3)CC2)c1	–	–	–	5100	190	980	Ki [9]: 3300 nM; Ki [10]: 590 nM; Ki [11]: 82 nM; Ki [12]: 1100 nM
N#Cc1ccc(CN2CCN(c3ccc(Cl)c(Cl)c3)CC2)cc1	91	-0	-0	–	–	–	–
COc1cccc(N2CCN(Cc3ccc(C#N)cc3)CC2)c1	69	6	2	–	–	–	–
Fc1ccc(N2CCN(Cc3ccccc3Br)CC2)cc1	4	1	1	–	–	–	–
COc1cccc(CN2CCN(c3ccc(Cl)c(Cl)c3)CC2)c1	92	2	9	–	–	–	–
Clc1ccc(N2CCN(Cc3ccccc3Br)CC2)cc1Cl	-0	14	10	–	–	–	–
COc1ccccc1N1CCN(Cc2ccc(OCCF)cc2)CC1	–	–	–	3400	47	5400	Ki [10]: 120 nM; Ki [11]: 3.7 nM; Ki [12]: 77 nM
COc1cc(CN2CCN(c3ccccc3OC)CC2)c(OCCF)cc1OC	–	–	–	6800	13	280	Ki [9]: 100 nM; Ki [10]: 94 nM; Ki [11]: 1.3 nM; Ki [12]: 330 nM
N#Cc1ccc(CN2CCN(c3ccc(F)cc3)CC2)cc1	47	15	-0	–	–	–	–
COc1cc(CN2CCN(c3ccc(Cl)cc3)CC2)c(OCCF)cc1OC	–	–	–	3500	4.4	100	Ratio Ki [14]: 2300; Ki [9]: 2800 nM; Ratio Ki [13]: 450; Ki [10]: 760 nM; Ki [11]: 1.7 nM; Ki [12]: 3900 nM
Cc1ccc(N2CCN(Cc3ccccc3Br)CC2)cc1	7	16	6	–	–	–	–
